Results on one compound are retold here after ChEMBL document CHEMBL6153131, “Rational Design and Optimization of a Potent IDO1 Proteolysis Targeting Chimera (PROTAC)” (J Med Chem, 2025).

The source made the active and inactive calls. The rule behind the calls is not given here.

Series [1] deals with T1, Protein cereblon/Indoleamine 2,3-dioxygenase 1 (Homo sapiens, UniProt P14902+Q96SW2). Put plainly: PROTAC activity at CRBN/IDO1 in human U87 cells assessed as induction of IDO1 degradation by measuring remaining activity at 0.003 uM incubated for 24 hrs by Western blotting analysis (reference value: 100%). The series is classed as cell-based. (In general: A western blot detects proteins with antibodies after separation by electrophoresis.)
T1 sequence (P14902 whole entry, looked up): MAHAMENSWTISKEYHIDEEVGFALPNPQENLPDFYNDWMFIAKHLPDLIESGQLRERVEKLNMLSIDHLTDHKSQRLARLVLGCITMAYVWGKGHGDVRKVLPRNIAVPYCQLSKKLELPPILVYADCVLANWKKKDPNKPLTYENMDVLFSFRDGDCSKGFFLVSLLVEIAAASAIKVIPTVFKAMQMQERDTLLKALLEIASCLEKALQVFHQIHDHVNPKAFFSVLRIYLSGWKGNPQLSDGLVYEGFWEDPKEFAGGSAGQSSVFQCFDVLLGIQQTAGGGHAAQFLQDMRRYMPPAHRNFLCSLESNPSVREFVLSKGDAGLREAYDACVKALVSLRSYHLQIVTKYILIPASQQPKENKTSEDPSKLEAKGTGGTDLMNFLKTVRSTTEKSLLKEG
T1 sequence (Q96SW2 whole entry, looked up): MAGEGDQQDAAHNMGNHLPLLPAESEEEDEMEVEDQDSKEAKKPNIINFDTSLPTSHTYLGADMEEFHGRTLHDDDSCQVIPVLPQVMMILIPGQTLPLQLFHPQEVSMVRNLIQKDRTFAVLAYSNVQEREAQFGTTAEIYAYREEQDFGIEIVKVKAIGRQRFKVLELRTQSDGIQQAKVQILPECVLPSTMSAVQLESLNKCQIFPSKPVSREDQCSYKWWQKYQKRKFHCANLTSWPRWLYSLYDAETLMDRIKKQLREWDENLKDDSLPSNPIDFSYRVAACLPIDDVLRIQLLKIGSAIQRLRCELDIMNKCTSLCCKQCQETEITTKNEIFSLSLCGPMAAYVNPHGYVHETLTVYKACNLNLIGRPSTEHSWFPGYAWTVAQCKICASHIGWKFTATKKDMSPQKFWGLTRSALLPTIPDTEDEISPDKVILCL

Series [2] addresses T1, Protein cereblon/Indoleamine 2,3-dioxygenase 1. Kind of series: PROTAC activity at CRBN/IDO1 in human U87 cells assessed as induction of IDO1 degradation by measuring maximum efficacy at 100 nM pretreated with IFN-gamma for 24 hrs followed by compound addition and measured after 24 hrs by Western blotting analysis relative to control. In kind it is cell-based. In outline:
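IDO1 in U87 cells induced with 50 ng/mL human IFN-γ, then compound given across an extended dose range for 24 h. IDO1 and GAPDH read by Western blot; IDO1 levels normalized to untreated; DC50 from n = 3 independent experiments.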

Series [3] has the same target. Put plainly: PROTAC activity at CRBN/IDO1 in human U87 cells assessed as induction of IDO1 degradation by measuring remaining activity at 100 nM pretreated with IFN-gamma for 24 hrs followed by compound addition and measured after 24 hrs by Western blotting analysis (reference value: 100%). In kind it is cell-based.
Series [4] has the same target. Put plainly: PROTAC activity at CRBN/IDO1 in human U87 cells assessed as induction of IDO1 degradation at 50 to 100 nM pretreated with IFN-gamma for 24 hrs followed by compound addition and measured upto 72 hrs by Western blotting analysis. The series is classed as cell-based. Conditions: dose 50-100 nM. The essentials: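 U87 cells under single continuous PROTAC treatment (50 and 100 nM), sampled at multiple time points up to 72 h. IDO1 assessed by Western blot.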

For series [5] the target is unchanged. Kind of series: PROTAC activity at CRBN/IDO1 in human U87 cells assessed as induction of IDO1 degradation at 100 nM at 0.5 uM pretreated with IFN-gamma for 24 hrs followed by compound addition and measured after 24 hrs in presence of MLN4924 by Western blotting analysis. In kind it is cell-based.
Series [6] shares this target. Kind of series: PROTAC activity at CRBN/IDO1 in human U87 cells assessed as induction of IDO1 degradation at 100 nM at 1 uM pretreated with IFN-gamma for 24 hrs followed by compound addition and measured after 24 hrs in presence of MG132 by Western blotting analysis. In kind it is cell-based.
Series [7] shares this target. Put plainly: PROTAC activity at CRBN/IDO1 in human U87 cells overexpressing GFP-fused IDO1 assessed as induction of IDO1 degradation pretreated with IFN-gamma for 24 hrs followed by compound addition and measured after 24 hrs by Western blotting analysis. The series is classed as cell-based. Conditions: dose 50-100 nM. The essentials: (§1)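 Cells had IDO1 induced with IFNγ, then were treated at the indicated concentrations for 24 h. Lines: PDX-6 and PDX-38 adult GBM PDX cells, U87 overexpressing GFP-fused IDO1, PC-3, KNS42, MDA-MB-231, SW-1990 and SKOV-3. Lysates probed for IDO1 and GAPDH by Western blot; representative of 3 separate replicates.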

The target is the same in series [8]. Put plainly: PROTAC activity at CRBN/IDO1 in human KNS-42 cells assessed as induction of IDO1 degradation pretreated with IFN-gamma for 24 hrs followed by compound addition and measured after 24 hrs by Western blotting analysis. The series is classed as cell-based. Conditions: dose 50-100 nM. In outline:
as §1

For another series, the system named is PDX-38. Put plainly: Inhibition of kynurenine production in human PDX-38 cells pretreated with IFN-gamma for 24 hrs followed by compound addition and measured after 24 hrs by Ehrlich's reagent based analysis. The series is classed as functional, cell-based. Conditions: dose 50-100 nM.
The subject of a further series is KNS-42. Put plainly: Inhibition of kynurenine production in human KNS-42 cells pretreated with IFN-gamma for 24 hrs followed by compound addition and measured after 24 hrs by Ehrlich's reagent based analysis. In kind it is functional, cell-based. Conditions: dose 50-100 nM.
In another series the test system is Kelly. Kind of series: Downregulation of EPHX2 protein level in human Kelly cells at 1 uM incubated for 24 hrs by proteomics analysis. The series is classed as functional, cell-based.
Series [9] can be described thus: AUC (0 to infinity) in female C57BL/6J mouse brain at 50 mg/kg, ip by LC-MS/MS analysis. In kind it is ADME, organism-based.

As for `C[C@@H](C(=O)Nc1cccc(OC2CCN(C(=O)CN3CCC(N4CCN(c5ccc6c(c5)C(=O)N(C5CCC(=O)NC5=O)C6=O)CC4)CC3)CC2)c1)[C@H]1CC[C@@H](c2ccnc3ccc(F)cc32)CC1` (some centres not stated), the Activity in series [1] is 71%; in series [3] it was 24%; in series [7], “Dose-dependent-effect”; in series [8], “Dose-dependent-effect”. Further, the maximum response (Emax) in [2] is 88%. Moreover, the result (in series [4]; in the series on Kelly) was Active. Further, the result in series [5] and in series [6] was inactive. Moreover, the inhibition entry with PDX-38 and with KNS-42 was “Dose-dependent-effect” throughout. The same compound gave an area under the curve AUC(0-inf) in series [9] of 1 µM·h.

As a reminder, the Emax is the maximal effect, on the per cent scale that the assay sets. The term AUC(0-inf) denotes the area under the concentration-time curve extrapolated to infinity.
